Compound activity: PubChem BioAssay, Johns Hopkins Ion Channel Center
MrgX1 PAM: allosterically activates human MrgX1 receptor signaling. Q96LB2. MrgX1-HEK293, Fluo-4 calcium flux, FDSS; active compounds read high. B-score at 10 µM. actives 0.63% (n = 310,000);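 active = plate-corrected calcium response at least 3 library SD above typical, normal starting fluorescence, not activating the receptor alone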;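 also: compound read alongside a low EC10 to EC30 dose of BAM8-22 agonist; peak minus trough fluorescence over baseline measured at the second addition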
Target sequence (Q96LB2 whole entry, looked up): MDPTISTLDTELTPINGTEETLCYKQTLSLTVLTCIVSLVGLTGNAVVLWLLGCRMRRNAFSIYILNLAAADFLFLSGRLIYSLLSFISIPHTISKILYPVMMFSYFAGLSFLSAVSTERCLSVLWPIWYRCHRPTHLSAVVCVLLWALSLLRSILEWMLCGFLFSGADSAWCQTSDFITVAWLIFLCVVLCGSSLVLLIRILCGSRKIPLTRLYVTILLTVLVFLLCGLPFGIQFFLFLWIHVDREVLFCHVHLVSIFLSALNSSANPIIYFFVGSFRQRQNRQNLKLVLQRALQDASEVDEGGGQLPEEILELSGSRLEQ
MrgX1 agonist: activates human MrgX1 receptor signaling; Q96LB2; MrgX1-HEK293 cells, Fluo-4 calcium fluorescence, agonist mode; active compounds read high; B-score at 10 µM; actives 0.44% (n = 310,000);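 active = calcium response B-score plate-corrected fluorescence ratio at least 3 library SD, with starting fluorescence B-score inside 5 SD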
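Material: MrgX1-expressing HEK293 cells; input: 15,000 cells per well; doses: test compound given as first of three sequential additions; schedule: overnight plating before 1 h dye loading; technique: Fluo-4 NW calcium-flux fluorescence, kinetic read; evaluation: baseline-normalised fluorescence change ratio, B-scored; control set: plate-wise positive and negative controls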
RGS4 inh: inhibitors of human RGS4; B-score at 10 µM; P49798; actives 0.45% (n = 310,000); HEK293 M3R/RGS4 inducible, Fluo-4 calcium flux; active compounds read high; triggered by carbachol at its EC20;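 active = B-score, a plate-corrected calcium signal, over three deviations above library mean, with baseline fluorescence within five deviations of library mean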;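 also: RGS4 expression induced by doxycycline in cells with stable M3 receptor; B-score is computed from the integrated fluorescence ratio over baseline after carbachol; higher B-score means a larger calcium signal and so more RGS4 inhibition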
Target sequence (P49798 whole entry, looked up): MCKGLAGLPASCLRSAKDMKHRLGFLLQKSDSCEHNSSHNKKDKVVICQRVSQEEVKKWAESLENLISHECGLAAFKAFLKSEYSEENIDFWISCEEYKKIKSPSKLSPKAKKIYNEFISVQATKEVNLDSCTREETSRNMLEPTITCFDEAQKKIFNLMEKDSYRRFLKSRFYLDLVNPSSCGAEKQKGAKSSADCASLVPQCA
MrgX1 antagonist: antagonists of human MrgX1 receptor | actives 1.3% (n = 310,000) | B-score at 10 µM | MRGX1-HEK293 calcium flux, Fluo-4, BAM8-22 antagonism; active compounds read low;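 active = calcium-response B-score plate-corrected more than 3 library SD below zero, starting fluorescence within 5 deviations, no agonist response on first addition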;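 also: peak minus trough fluorescence over baseline after final BAM8-22 challenge near maximal dose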
RGS4 act: potentiators or activators of RGS4; actives 0.92% (n = 310,000); HEK293 M3R/inducible RGS4, carbachol calcium flux Fluo4; active compounds read low; B-score at 10 µM;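 active = B-score of the integrated calcium signal more than 4 SD below the library mean, with starting fluorescence not abnormally high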;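 also: negative B-score means reduced calcium response which marks RGS4 activation or potentiation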
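Material: Inducible-RGS4 HEK293 cells carrying M3 receptor; also added: carbachol at ECmax as muscarinic agonist stimulus; incubation: compound preincubation 20 min at room temperature before agonist; signal: Fluo4-AM (2 µM) calcium-flux fluorescence, kinetic read; measure: integrated calcium ratio converted to B score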
RGS4 block valid: validation of RGS4 inhibitors; shares compounds with RGS4 inh; actives 65% (n = 1,700); HEK293 M3R/RGS4, carbachol calcium Fluo-4 fluorescence; carbachol added at its EC20; 0 = buffer wells, 100 = carbachol control; calcium response, % at 10 µM;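 active = duplicate-averaged calcium response above the buffer-only control mean plus 5 SD of those controls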;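 also: integrated fluorescence ratio F max minus min over baseline F0; higher response in RGS4-induced cells means RGS4 inhibition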
RGS4 uninduced: counter-screen for RGS4 inhibitors: effect in non-induced cells. shares compounds with RGS4 inh. HEK293 M3R non-induced, carbachol calcium Fluo-4; submaximal (EC20) carbachol stimulus; buffer wells 0%, carbachol control wells 100%. activity (percent), % at 10 µM. actives 20% (n = 1,900); call rule not given here;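 also: RGS4 induction absent so cells express M3R without RGS4; higher means more calcium signal and flags a non-specific hit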
M3R basal Ca ctr: signal in non-induced cells without carbachol, RGS4 inhibitor counter-screen; shares compounds with RGS4 inh; HEK293 M3R/RGS4 non-induced, Fluo-4 calcium, no carbachol; normalised: buffer wells 0%, carbachol wells 100%; calcium response (agonist-mode artifact), % at 10 µM; actives 22% (n = 1,900); AID 493001;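 active = duplicate-averaged calcium rise in uninduced cells above buffer wells' mean plus 5 SD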
MrgX1 ag confirm: reconfirmed activator of human MrgX1 receptor signaling. shares compounds with MrgX1 agonist. AID 602412. MrgX1-HEK293, Fluo-4 calcium fluorescence, FDSS. activation, % at 10 µM. actives 78% (n = 600);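 active = calcium signal rise, corrected for plate position, at least 3 library SD high, with starting brightness within 5 such deviations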
MrgX1 allo conf: human MrgX1 positive allosteric modulation, re-confirmation | MrgX1-HEK293, Fluo-4 calcium fluorescence, FDSS | activation (ratio percentage), % at 10 µM | AID 602413 | actives 13% (n = 1,200) | shares compounds with MrgX1 PAM;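 active = ratio at least 3 SD above the weak peptide control, stable starting fluorescence, no direct agonism earlier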;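 also: compound followed by low BAM8-22 agonist challenge near EC20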
MrgX1 ant reconf: reconfirmed antagonist of human MrgX1 receptor signaling | shares compounds with MrgX1 antagonist | MrgX1-HEK293, BAM8-22 calcium flux, Fluo-4; active compounds read low | remaining BAM8-22 calcium response % of control (active compounds read low), % at 10 µM | actives 19% (n = 2,300) | AID 602420;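 active = remaining agonist calcium response no higher than 100% minus 3 SD of agonist-only control wells, with starting fluorescence near control levels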;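 also: agonist BAM8-22 given at a near maximal EC90 to ECmax level; peak minus minimum fluorescence divided by baseline after agonist addition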
HEK293 Ca flux: MrgX1 antagonist counter-screen hit in parental HEK293 cells; shares compounds with MrgX1 antagonist; Fluo-4 calcium fluorescence, FDSS; fluorescence ratio F(max-min)/F0 at 10 µM; actives 2% (n = 4,000); AID 624111;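 active = duplicate-averaged calcium fluorescence ratio at least three times the standard deviation of buffer wells, a nonspecific response in parental cells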
HEK293 Ca counter: activity in parental HEK293 cells without MrgX1 | shares compounds with MrgX1 antagonist | fluorescence ratio F(max-min)/F0 at 10 µM | AID 624114 | parental HEK293 calcium flux, Fluo-4 fluorescence ratio; active compounds read high | actives 0.4% (n = 4,000);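 active = calcium fluorescence ratio, averaged over duplicates, at least 3 SD of the buffer-well ratio, meaning a nonspecific response in receptor-free cells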;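 also: untransfected parental HEK293 lacking MrgX1 used as counterscreen for MrgX1 allosteric activators; fluorescence change taken during the second addition on a kinetic imager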
HEK293 Ca cntr2: MrgX1 activator counter-screen hit in parental HEK293 cells; shares compounds with MrgX1 antagonist; Fluo-4 calcium fluorescence (FDSS); active compounds read high; fluorescence ratio F(max-min)/F0 at 10 µM; actives 8.7% (n = 4,000); AID 624115;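 active = calcium fluorescence ratio at least three times the spread of buffer wells, meaning a non-specific response in parental cells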
The depositor's hits bear a star; i = inactive; . = not tested or not shown. Hits are enriched below; roughly 3.5% of the tested compounds scored in any of these assays.

SMILES	MrgX1 PAM	MrgX1 agonist	RGS4 inh	MrgX1 antagonist	RGS4 act	HEK293 Ca flux	HEK293 Ca counter	HEK293 Ca cntr2	others
CCCN1CCc2cc(O)cc3c2[C@H]1Cc1ccc(O)c(O)c1-3	i	31*	11*	i	i	i	i	i	RGS4 block valid=65%*;RGS4 uninduced=i;M3R basal Ca ctr=i;MrgX1 ag confirm=i
COc1ccc2c(C)c(CC(=O)N3C[C@H]4C[C@@H](C3)c3cccc(=O)n3C4)c(=O)oc2c1C	i	i	i	i	i	.	.	.
C[N+]1(C)[C@@H]2CC[C@H]1CC(OC(=O)C(CO)c1ccccc1)C2 (some centres not stated)	i	i	i	i	i	.	.	.
Cc1nn(Cc2ccccc2)c(C)c1C=C1C(=O)NC(=O)NC1=O	i	i	i	i	i	.	.	.	RGS4 block valid=i;RGS4 uninduced=i;M3R basal Ca ctr=i
CN1C(=O)C(=Cc2ccc(N3CCOCC3)o2)C(=O)N(C)C1=S	i	i	i	i	i	.	.	.
CSc1ncc(/C=C2/C(=O)NC(=O)N(c3ccc(C)cc3)C2=O)cn1	i	i	i	i	i	.	.	.
O=C(N/N=C/c1c(O)n(Cc2ccc(F)cc2)c(=O)[nH]c1=O)c1ccccc1	i	i	i	i	i	.	.	.	RGS4 uninduced=i;M3R basal Ca ctr=i
CC(C)CCNC(=O)c1c(N)n(Cc2ccc3c(c2)OCO3)c2nc3ccccc3nc12	i	i	i	i	i	.	.	.
CCN(CC)c1ccc(/C=C/[N+](=O)[O-])cc1	i	i	10*	i	i	.	.	.	RGS4 block valid=29%*;RGS4 uninduced=i;M3R basal Ca ctr=580%*
O=C(N/N=C/c1c(O)n(Cc2ccc(F)cc2)c(=O)[nH]c1=O)c1ccccc1O	i	i	i	i	i	.	.	.	RGS4 block valid=i;RGS4 uninduced=i;M3R basal Ca ctr=i
CN1C(=O)C(=Cc2ccc(-c3cccc(Cl)c3)o2)C(=O)N(C)C1=O	i	i	5*	i	i	.	.	.	RGS4 block valid=22%*;RGS4 uninduced=34%*;M3R basal Ca ctr=52%*
Cc1cc(C)cc(N2C(=O)NC(=O)/C(=C\c3cccn3-c3ccccc3)C2=O)c1	i	i	9.2*	i	i	.	.	.	RGS4 block valid=18%*;RGS4 uninduced=i;M3R basal Ca ctr=15%*
N#CCCn1cc(C(=O)Nc2ccc(F)cc2)c(-c2ccc([N+](=O)[O-])cc2)n1	i	i	i	i	i	.	.	.
CNc1ccc2oc(C[C@H]3O[C@@]4(CC[C@H]3C)O[C@H]([C@H](C)C(=O)c3ccc[nH]3)[C@H](C)C[C@H]4C)nc2c1C(=O)O	i	160*	i	i	i	i	i	158*	MrgX1 ag confirm=823%*
CCC1C(C#N)=C(N)Oc2c1c(=O)oc1ccccc21 (configuration not stated)	i	i	i	i	i	.	.	.
OC1(c2ccccc2F)CC2CCC(C1)N2CCN1CCOCC1 (configuration not stated)	i	i	i	i	i	.	.	.
N#CSCC(=O)N1c2ccccc2CCc2ccccc21	8.5*	i	i	i	i	i	i	i	MrgX1 allo conf=i
CC(C)(C)N1Cc2ccccc2C1=N	i	i	i	i	i	.	.	.
NC(=O)c1cn(C2OC(CO)C(O)C2O)c2ncnc(N)c12 (configuration not stated)	i	i	i	i	i	.	.	.
CCCN(CCC)C1CCc2ccc(O)cc2C1 (configuration not stated)	i	i	.	i	.	.	.	.
CCCCCn1c(=O)c(C(=O)NCc2ccc(Cl)cc2)c(O)c2ccccc21	8.8*	i	i	i	i	i	49*	i	MrgX1 allo conf=i
CC(C)(C)c1ccc(O)c(N=Cc2c(O)ccc3ccccc23)c1	i	56*	i	i	i	i	i	46*	MrgX1 ag confirm=115%*
CCCCn1c(=O)c(C(=O)NCCc2ccccc2)c(O)c2ccccc21	8.1*	i	i	i	i	i	i	i	MrgX1 allo conf=i
C=CCN1C(=O)C2(C(C(=O)OCC)=C(N)Oc3ccccc32)c2c1c1ccccc1oc2=O (configuration not stated)	24*	i	i	i	i	i	i	i	MrgX1 allo conf=33%*
CN1CCN(c2ccc3c(c2)S(=O)(=O)c2ccccc2C3=O)CC1	i	28*	i	i	i	i	i	51*	MrgX1 ag confirm=i
C[C@H]1CCC[C@@H](O)CCC/C=C/c2cc(O)cc(O)c2C(=O)O1	i	31*	i	i	i	i	i	i	MrgX1 ag confirm=176%*
O=[N+]([O-])c1ccc2nc(N3CCNCC3)ccc2c1	i	i	i	i	i	.	.	.
CC(=O)N1N=C2C3CCN(CC3)C2C1c1ccc(Br)cc1 (configuration not stated)	i	i	i	i	i	.	.	.
Cc1ccc(-c2cc(-c3ccc(C)cc3)[n+](-c3ccccc3)c(-c3ccc(C)cc3)c2)cc1	i	77*	i	i	-11*	i	i	82*	MrgX1 ag confirm=351%*
